# Test results taken from ChEMBL document CHEMBL1687807, “Effect of N-1/c-8 ring fusion and C-7 ring structure on fluoroquinolone lethality” (2010).
# What was measured:
# Format in all cases: functional
# [1] = system: Escherichia coli; test: Bactericidal activity against Escherichia coli K-12 DM4100 after 2 hrs in presence of protein synthesis inhibitor chloramphenicol treated 10 mins before compound challenge
# Outline: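 Midlog E. coli grown aerobically at 37°C in LB. Chloramphenicol added to 20 μg/ml 10 min before quinolone, then 2 h further incubation. Cells diluted in growth medium and plated on drug-free agar, then incubated overnight at 37°C for CFU counts. Percent survival is relative to CFU at quinolone addition.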
# [2] = system: Escherichia coli; test: Ratio of LD99 for Escherichia coli K-12 DM4100 to MIC for Escherichia coli K-12 DM4100
# Outline: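 MIC: 10^4 to 10^5 cells/ml incubated at 37°C in LB broth with serial 2-fold quinolone dilutions. Lethality: midlog cultures grown aerobically at 37°C and exposed to quinolone for 2 h, then plated on drug-free agar overnight for CFU. Survival is expressed as percent of CFU at drug addition.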
# [3] = system: Escherichia coli; test: Bacteriostatic activity against Escherichia coli K-12 DM4100
# Outline: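 MIC by broth dilution: E. coli K-12 DM4100 at 10^4 to 10^5 cells/ml in LB liquid medium with serial 2-fold dilutions of quinolone, incubated at 37°C. Drug stock dilutions made in sterile distilled water.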
Structure (SMILES),LD99 [1],Ratio [2],MIC [3]
CCC1CN(c2c(F)cc3c(=O)c(C(=O)O)cn(C4CC4)c3c2OC)CCN1 (stereo not given),0.8 µg/mL,5,0.16 µg/mL
COc1c(N2CCNCC2)c(F)cc2c(=O)c(C(=O)O)cn(C3CC3)c12,0.04 µg/mL,1.3,0.031 µg/mL
CCN1CCN(c2c(F)cc3c(=O)c(C(=O)O)cn4c3c2OC[C@@H]4C)CC1,1.5 µg/mL,2,0.75 µg/mL
CCC1CN(c2c(F)cc3c(=O)c(C(=O)O)cn4c3c2OC[C@@H]4C)CCN1 (stereo not given in full),0.5 µg/mL,2,0.25 µg/mL
CC1CN(c2c(F)cc3c(=O)c(C(=O)O)cn4c3c2OC[C@@H]4C)CCN1 (stereo not given in full),0.74 µg/mL,2.4,0.31 µg/mL
CCN1CCN(c2c(F)cc3c(=O)c(C(=O)O)cn(C4CC4)c3c2OC)CC1,0.14 µg/mL,1.4,0.1 µg/mL
COc1c(N2CCN(C)CC2)c(F)cc2c(=O)c(C(=O)O)cn(C3CC3)c12,0.2 µg/mL,3.2,0.062 µg/mL
C[C@H]1COc2c(N3C[C@@H]4CCCN[C@@H]4C3)c(F)cc3c(=O)c(C(=O)O)cn1c23,0.25 µg/mL,2,0.125 µg/mL
COc1c(N2CCNC(C)C2)c(F)cc2c(=O)c(C(=O)O)cn(C3CC3)c12 (stereo not given) [GATIFLOXACIN],0.2 µg/mL,5,0.04 µg/mL
C[C@H]1COc2c(N3CCN(C)CC3)c(F)cc3c(=O)c(C(=O)O)cn1c23.C[C@H]1COc2c(N3CCN(C)CC3)c(F)cc3c(=O)c(C(=O)O)cn1c23.O [LEVOFLOXACIN],0.8 µg/mL,4,0.2 µg/mL
CN1CCN(c2c(F)cc3c(=O)c(C(=O)O)cn4c3c2OCN4C)CC1 [MARBOFLOXACIN],0.06 µg/mL,3,0.02 µg/mL
COc1c(N2C[C@@H]3CCCN[C@@H]3C2)c(F)cc2c(=O)c(C(=O)O)cn(C3CC3)c12 [MOXIFLOXACIN],0.5 µg/mL,4,0.125 µg/mL
C[C@H]1COc2c(N3CCNCC3)c(F)cc3c(=O)c(C(=O)O)cn1c23 [N-DESMETHYL LEVOFLOXACIN],1.2 µg/mL,1.2,1 µg/mL
C[C@H]1COc2c(C3(N)CC3)c(F)cc3c(=O)c(C(=O)O)cn1c23 [PAZUFLOXACIN],0.08 µg/mL,4,0.02 µg/mL
CN1CCN(c2c(F)cc3c(=O)c(C(=O)O)cn4c3c2SCC4)CC1 [RUFLOXACIN],7 µg/mL,7,1 µg/mL
